Measurements: ChEMBL document CHEMBL1143731, “Synthesis and pharmacological testing of polyaminoquinolines as blockers of the apamin-sensitive Ca2+-activated K+ channel (SK(Ca))” (Bioorg Med Chem, 2007)

Experiments:
[1] = target: Small conductance calcium-activated potassium channel protein 3 (Rattus norvegicus, UniProt P70605); assay: Inhibition of SKca channel-mediated after-hypepolarization in rat sympathetic neurons; type: cell-based, Sympathetic neuron
Outline: (§1)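 Rat sympathetic neurones (SK3 SKCa), short-term tissue culture. Action potentials evoked by depolarizing current pulses; afterhyperpolarization amplitude measured before, during and after compound applied in external solution at 2–4 concentrations, at least three neurones. Dequalinium reference in each assay. Hill fits with common Hill coefficient and maximum inhibition per assay gave IC50; EMR = test/dequalinium concentration for 50% AHP inhibition, by simultaneous weighted nonlinear least squares.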

[2] = target: Small conductance calcium-activated potassium channel protein 3 (Rattus norvegicus) (UniProt P70605); assay: Ratio of concentration drug to dequalinium to cause 50% inhibition of SKca channel-mediated after-hypepolarization in rat sympathetic neurons; type: cell-based; settings: Sympathetic neuron; outline: as §1
Sequence of Small conductance calcium-activated potassium channel protein 3 (Rattus norvegicus) (P70605 whole entry): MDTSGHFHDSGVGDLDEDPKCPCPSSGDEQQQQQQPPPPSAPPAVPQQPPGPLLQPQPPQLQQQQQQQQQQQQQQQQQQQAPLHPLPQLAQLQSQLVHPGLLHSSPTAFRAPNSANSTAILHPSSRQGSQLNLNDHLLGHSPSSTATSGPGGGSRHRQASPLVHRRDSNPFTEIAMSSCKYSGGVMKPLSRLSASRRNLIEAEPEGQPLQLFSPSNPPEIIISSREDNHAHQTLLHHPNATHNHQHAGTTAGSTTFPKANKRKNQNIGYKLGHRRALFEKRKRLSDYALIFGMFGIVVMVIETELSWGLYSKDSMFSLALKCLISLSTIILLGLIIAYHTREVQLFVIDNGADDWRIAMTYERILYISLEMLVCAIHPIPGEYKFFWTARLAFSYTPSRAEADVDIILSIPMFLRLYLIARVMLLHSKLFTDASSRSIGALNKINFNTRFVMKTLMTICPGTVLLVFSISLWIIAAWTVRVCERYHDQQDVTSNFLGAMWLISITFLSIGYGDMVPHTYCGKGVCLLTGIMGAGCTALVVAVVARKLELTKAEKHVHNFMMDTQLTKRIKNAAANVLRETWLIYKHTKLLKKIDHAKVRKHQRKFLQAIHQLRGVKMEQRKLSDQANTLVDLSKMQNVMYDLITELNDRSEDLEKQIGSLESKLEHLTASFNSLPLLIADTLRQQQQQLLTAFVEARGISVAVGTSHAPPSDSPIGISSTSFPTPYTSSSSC

Sequence of Small conductance calcium-activated potassium channel protein 3 (P70605 whole entry): as above

SMILES	IC50 [1]	EMR [2]
N=C(N)NCCCNC(=O)/C=C/C(=O)N(CCCCCCCCN)CCCNC(=N)N	27000 nM	
c1ccc2c(NCCCNCc3cc(OCCCNc4ccnc5ccccc45)cc(OCCCNc4ccnc5ccccc45)c3)ccnc2c1	360 nM	0.48
N=C(N)NCCCNC(=O)/C=C\C(=O)N(CCCCCCCCN)CCCNC(=N)N	> 30000 nM	
c1ccc2c(c1)c1cc[n+]2CCCCC[n+]2ccc(c3ccccc32)NCCCCCN1		0.003
Nc1cc[n+](CCCC=C(CCCC[n+]2ccc(N)c3ccccc32)CCCC[n+]2ccc(N)c3ccccc32)c2ccccc12		0.1
N=C(N)NCc1ccc(/C=C\c2ccc(CNC(=N)N)cc2)cc1		59
c1ccc2c(NCCCOc3ccc(CCNc4ccnc5ccccc45)cc3OCCCNc3ccnc4ccccc34)ccnc2c1	270 nM	0.31
Cc1cc(N)c2ccccc2[n+]1CCCCCCCCCC[n+]1c(C)cc(N)c2ccccc21		1
c1cc2cc(c1)C[n+]1ccc(c3ccccc31)NCc1ccc(cc1)CNc1cc[n+](c3ccccc13)C2		0.01
N=C(N)NCCCNC(=O)/C=C/C(=O)N(CCCNC(=N)N)Cc1ccc(-c2ccc(CN)cc2)cc1	17000 nM	33
c1ccc2c(NCCCCCN(CCCNc3ccnc4ccccc34)Cc3cc(OCCCNc4ccnc5ccccc45)cc(OCCCNc4ccnc5ccccc45)c3)ccnc2c1	130 nM	0.23
NC(N)=NCc1ccc(/C=C\c2ccc(CN=C(N)N)cc2)cc1	25000 nM	
c1ccc2c(NCCCCCN(CCCNc3ccnc4ccccc34)c3cc(OCCCNc4ccnc5ccccc45)cc(OCCCNc4ccnc5ccccc45)c3)ccnc2c1	93 nM	0.17
NCCCCCCCCN(CCCNc1ccnc2ccccc12)C(=O)/C=C/C(=O)NCCCNc1ccnc2ccccc12	490 nM	0.59
c1ccc2c(NCCCNc3cc(OCCCNc4ccnc5ccccc45)cc(OCCCNc4ccnc5ccccc45)c3)ccnc2c1	220 nM	0.26
CC[n+]1ccc(NCCCOc2cccc(OCCCNc3cc[n+](CC)c4ccccc34)c2OCCCNc2cc[n+](CC)c3ccccc23)c2ccccc21	86 nM	0.16
c1cc(OCCCNc2ccnc3ccccc23)c(OCCCNc2ccnc3ccccc23)c(OCCCNc2ccnc3ccccc23)c1	130 nM	0.23
